Measurements published in ChEMBL document CHEMBL1123503, “Synthesis and biological activity of 3-amino-5-(3,5-diamino-6-chloropyrazin-2-yl)-1,2,4-oxadiazole: an amiloride prodrug” (1986).
Values joined by “and” are separate entries in the source; they are usually repeats but may differ in a detail not shown here. Identical values can stand only once.

Columns and labels:
[1] = tested on: Rattus norvegicus; assay: Compound was evaluated for diuretic activity determined by the ability to induce electrolytic excretion (K+) at a time period of 0-5 hr for dose 3 mg/kg; type: functional, Urine
In short: (§1)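 Female Sprague-Dawley rats weighing 160-170 g were dosed orally at 3, 9, 27 or 81 mg/kg, housed three per cage, with three cages per dose. Urinary Na+, K+ and Cl- (mequiv × 100) and urine volume (mL) were measured over 0-5 h and 0-24 h after dosing. A placebo group was run alongside.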

[2] = tested on: Rattus norvegicus; assay: Compound was evaluated for diuretic activity determined by the ability to induce electrolytic excretion (Cl-) at a time period of 0-24 hr for dose 27 mg/kg; type: functional, Urine; in short: as §1
[3] = tested on: Canis familiaris; assay: Diuretic activity in mongrel dog was determined by the ability of compound to induce electrolytic excretion (CL-) at a time period of 0-5 hr after administration of 5 mg/kg dose.
[4] = tested on: Rattus norvegicus; assay: Compound was evaluated for diuretic activity determined by the ability to induce electrolytic excretion (K+) at a time period of 0-24 hr for dose 81 mg/kg; type: functional, Urine; set-up: unit: mequiv × 100; in short: as §1
[5] = tested on: Rattus norvegicus; assay: Compound was evaluated for diuretic activity determined by the ability to induce electrolytic excretion (Cl-) at a time period of 0-24 hr for dose 81 mg/kg; type: functional, Urine; in short: as §1
[6] = tested on: Rattus norvegicus; assay: Compound was evaluated for diuretic activity determined by the ability to induce electrolytic excretion (K+) at a time period of 0-24 hr for dose 9 mg/kg; type: functional, Urine; in short: as §1
[7] = tested on: Rattus norvegicus; assay: Compound was evaluated for diuretic activity determined by the ability to induce electrolytic excretion (K+) at a time period of 0-5 hr for dose 27 mg/kg; type: functional, Urine; in short: as §1
[8] = tested on: Rattus norvegicus; assay: Compound was evaluated for diuretic activity determined by the ability to induce electrolytic excretion (Cl-) at a time period of 0-5 hr for dose 27 mg/kg; type: functional, Urine; in short: as §1
[9] = tested on: Rattus norvegicus; assay: Compound was evaluated for diuretic activity determined by the ability to induce electrolytic excretion (Na+) at a time period of 0-5 hr for dose 27 mg/kg; type: functional, Urine; in short: as §1
[10] = tested on: Rattus norvegicus; assay: Urine volumes was determined in Sprague-Dawley rats was determined at time period of 0-5 hours at 9 mg/kg; type: functional; in short: as §1
[11] = tested on: Rattus norvegicus; assay: Compound was evaluated for diuretic activity determined by the ability to induce electrolytic excretion (K+) at a time period of 0-5 hr for dose 81 mg/kg; type: functional, Urine; in short: as §1
[12] = tested on: Canis familiaris; assay: Diuretic activity in mongrel dog was determined by the ability to induce electrolytic excretion (K+) at a time period of 0-5 hr after administration of 5 mg/kg dose.
[13] = tested on: Rattus norvegicus; assay: Urine volumes in Sprague-Dawley rats was determined at time period of 0-5 hours at 81 mg/kg; type: functional; in short: as §1
[14] = tested on: Rattus norvegicus; assay: Compound was evaluated for diuretic activity determined by the ability to induce electrolytic excretion (Cl-) at a time period of 0-24 hr for dose 3 mg/kg; type: functional, Urine; in short: as §1
[15] = tested on: Rattus norvegicus; assay: Compound was evaluated for diuretic activity determined by the ability to induce electrolytic excretion (Cl-) at a time period of 0-5 hr for dose 3 mg/kg; type: functional, Urine; in short: as §1
[16] = tested on: Rattus norvegicus; assay: Compound was evaluated for diuretic activity determined by the ability to induce electrolytic excretion (Na+) at a time period of 0-24 hr for dose 81 mg/kg; type: functional, Urine; in short: as §1
[17] = tested on: Rattus norvegicus; assay: Urine volumes was determined at time period of 0-5 hours for dose 9 mg/kg; type: functional
In short: (§2)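 Female Sprague-Dawley rats (160-170 g) were dosed orally at 3-81 mg/kg, with a placebo group. Housing was three rats per cage and three cages per dose. Urinary Na+, K+ and Cl- (mequiv × 100) and urine volume were measured over 0-5 h and 0-24 h.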

[18] = tested on: Canis familiaris; assay: Diuretic activity in mongrel dog was determined by the ability to induce electrolytic excretion (Na+) at a time period of 0-5 hr after administration of 5 mg/kg dose.
[19] = tested on: Rattus norvegicus; assay: Urine volumes in Sprague-Dawley rats was determined at time period of 0-5 hours at 27 mg/kg; type: functional; in short: as §1
[20] = tested on: Rattus norvegicus; assay: Compound was evaluated for diuretic activity determined by the ability to induce electrolytic excretion (Na+) at a time period of 0-24 hr for dose 27 mg/kg; type: functional, Urine; in short: as §1
[21] = tested on: Rattus norvegicus; assay: Compound was evaluated for diuretic activity determined by the ability to induce electrolytic excretion (Na+) at a time period of 0-24 hr for dose 3 mg/kg; type: functional, Urine; in short: as §1
[22] = tested on: Rattus norvegicus; assay: Compound was evaluated for diuretic activity determined by the ability to induce electrolytic excretion (Na+) at a time period of 0-5 hr for dose 3 mg/kg; type: functional, Urine; in short: as §1
[23] = tested on: Rattus norvegicus; assay: Compound was evaluated for diuretic activity determined by the ability to induce electrolytic excretion (K+) at a time period of 0-24 hr for dose 3 mg/kg; type: functional, Urine; in short: as §1
[24] = tested on: Rattus norvegicus; assay: Compound was evaluated for diuretic activity determined by the ability to induce electrolytic excretion (Cl-) at a time period of 0-5 hr for dose 9 mg/kg; type: functional, Urine; in short: as §1
[25] = tested on: Rattus norvegicus; assay: Compound was evaluated for diuretic activity determined by the ability to induce electrolytic excretion (Na+) at a time period of 0-5 hr for dose 9 mg/kg; type: functional, Urine; in short: as §1
[26] = tested on: Rattus norvegicus; assay: Urine volumes in Sprague-Dawley rats was determined at time period of 0-5 hours at 3 mg/kg; type: functional; in short: as §1
[27] = tested on: Rattus norvegicus; assay: Compound was evaluated for diuretic activity determined by the ability to induce electrolytic excretion (Cl-) at a time period of 0-24 hr for dose 9 mg/kg; type: functional, Urine; in short: as §1
[28] = tested on: Rattus norvegicus; assay: Compound was evaluated for diuretic activity determined by the ability to induce electrolytic excretion (K+) at a time period of 0-24 hr for dose 27 mg/kg; type: functional, Urine; in short: as §1
[29] = tested on: Rattus norvegicus; assay: Compound was evaluated for diuretic activity determined by the ability to induce electrolytic excretion (Na+) at a time period of 0-5 hr for dose 81 mg/kg; type: functional, Urine; in short: as §1
[30] = tested on: Rattus norvegicus; assay: Compound was evaluated for diuretic activity determined by the ability to induce electrolytic excretion (Na+) at a time period of 0-24 hr for dose 9 mg/kg; type: functional, Urine; in short: as §1
[31] = tested on: Rattus norvegicus; assay: Compound was evaluated for diuretic activity determined by the ability to induce electrolytic excretion (K+) at a time period of 0-5 hr for dose 9 mg/kg; type: functional, Urine; in short: as §1
[32] = tested on: Rattus norvegicus; assay: Urine volumes was determined at time period of 0-5 hours for dose 27 mg/kg; type: functional; in short: as §2
[33] = tested on: Rattus norvegicus; assay: Compound was evaluated for diuretic activity determined by the ability to induce electrolytic excretion (Cl-) at a time period of 0-5 hr for dose 81 mg/kg; type: functional, Urine; in short: as §1
[34] = tested on: Rattus norvegicus; assay: Urine volumes in Sprague-Dawley rats was determined at time period of 0-5 hours at 9 mg/kg; type: functional; in short: as §1
[35] = tested on: Canis familiaris; assay: Compound was evaluated for urinary levels (mg) after administration at time period
[36] = tested on: Rattus norvegicus; assay: Urine volumes in Sprague-Dawley rats was determined at time period of 0-5 hours dose 27 mg/kg; type: functional; in short: as §1
[37] = tested on: Rattus norvegicus; assay: Urine volumes in Sprague-Dawley rats was determined at time period of 0-5 hours dose 3 mg/kg; type: functional; in short: as §1
[38] = tested on: Canis familiaris; assay: Compound was evaluated for percentage recovery from urine after administration of 0.1 mg/kg dose; type: functional, organism-based; set-up: dose 0.1 mg/kg; details: Canis lupus familiaris
In short: (§3)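 Catheterized mongrel dogs (average 14-16 kg, 6 per group) were given oral doses of 0.1-1.0 mg/kg. Urine was collected at 0-6 h and 6-24 h. Each 1-mL aliquot was partitioned between saturated Na2CO3 and ethyl acetate, and the organic phase was back-extracted into 0.5 N HCl. Amiloride in the acid phase was read spectrofluorometrically (excitation 365 nm, emission 420 nm). Results are mean ± SD, with % recovery.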

[39] = tested on: Rattus norvegicus; assay: Urine volumes in Sprague-Dawley rats was determined at time period of 0-5 hours dose 81 mg/kg; type: functional; in short: as §1
[40] = tested on: Rattus norvegicus; assay: Urine volumes in Sprague-Dawley rats was determined at time period of 0-5 hours dose 9 mg/kg; type: functional; in short: as §1
[41] = tested on: Canis familiaris; assay: Compound was evaluated for percentage recovery from urine after administration of 0.3 mg/kg dose; type: functional, organism-based; set-up: dose 0.3 mg/kg; details: Canis lupus familiaris; in short: as §3
[42] = tested on: Canis familiaris; assay: Diuretic activity in mongrel dog was determined by the ability to induce electrolytic excretion (CL-) at a time period of 0-5 hr after administration of 5 mg/kg dose.
[43] = tested on: Rattus norvegicus; assay: Compound was evaluated for diuretic activity determined by the ability of to induce electrolytic excretion (Cl-) at a time period of 0-24 hr for dose 3 mg/kg; type: functional, Urine; in short: as §1

| SMILES | Diuretic effect [1] | Diuretic effect [2] | Diuretic effect [4] | Diuretic effect [5] | Diuretic effect [6] | Diuretic effect [7] | Diuretic effect [8] | Diuretic effect [9] | Diuretic effect [11] | Diuretic effect [15] | Diuretic effect [16] | Diuretic effect [20] | Diuretic effect [21] | Diuretic effect [22] | Diuretic effect [23] | Diuretic effect [24] | Diuretic effect [25] | Diuretic effect [27] | Diuretic effect [28] | Diuretic effect [29] | other results |
| --- | --- | --- | --- | --- | --- | --- | --- | --- | --- | --- | --- | --- | --- | --- | --- | --- | --- | --- | --- | --- | --- |
| CN(C)c1nc(N)c(-c2nc(N)no2)nc1Cl | 2 | 270 | 53 | 267 | 83 | 1 | 63 | 107 | 1 | 40 | 352 | 341 | 202 | 64 | 97 | 48 | 88 | 200 | 82 | 108 | Diuretic effect [3]: 3; Urine volume [10]: 32 mL; Diuretic effect [12]: 0.6; Urine volume [13]: 30 mL; Diuretic effect [14]: 170; Diuretic effect [17]: 7.2; Diuretic effect [18]: 7.2; Urine volume [19]: 31 mL; Urine volume [26]: 28 mL; Diuretic effect [30]: 258; Diuretic effect [31]: 2; Diuretic effect [32]: 0.6; Diuretic effect [33]: 57 |
| C[n+]1oc(-c2nc(Cl)c(N)nc2N)nc1N.[I-] | 3 | 277 | 96 | 326 | 92 | 4 | 49 | 104 | 7 | 28 | 433 | 389 | 281 | 17 | 139 | 39 | 79 | 204 | 89 | 135 | Urine volume [13]: 29 mL; Diuretic effect [14]: 203; Urine volume [19]: 27 mL; Urine volume [34]: 25 mL; Urine volume [26]: 25 mL; Diuretic effect [30]: 296; Diuretic effect [31]: 2; Diuretic effect [33]: 95 |
| Nc1noc(-c2nc(Cl)c(N)nc2N)n1 | 7 | 258 | 72 | 344 | 102 | 4 | 32 | 67 | 5 | 36 | 396 | 292 | 184 | 64 | 79 | 35 | 69 | 235 | 79 | 135 | Urinary level [35]: 0.42 mg; Urine volume [36]: 26 mL; Urine volume [37]: 24 mL; Recovery [38]: 36.2% and 22.4%; Urine volume [39]: 25 mL; Urine volume [40]: 28 mL; Recovery [41]: 24.2%; Diuretic effect [12]: 0.9; Diuretic effect [18]: 6.5; Diuretic effect [30]: 269; Diuretic effect [31]: 4; Diuretic effect [42]: 4.3; Diuretic effect [33]: 73; Diuretic effect [43]: 152 |
